Assay results: publication PMC10864903 (Heliyon, 2024)
≈ marks a conversion by molar mass, not a printed value.

Key:
[1] = tested on: MTCC-739 (Escherichia coli); assay: Agar-disc diffusion, E. coli; type: cell-based; conditions: MTCC739, read-out: Diameter of Growth Inhibition Zone, E. coli
P. aeruginosa = assay: Minimal inhibitory concentration, P. aeruginosa; type: cell-based; conditions: Pseudomonas aeruginosa, read-out: Minimal Inhibitory Concentration (MIC), P. aeruginosa
Method in brief: (§1)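 Agar disc diffusion against bacterial strains, following a previously reported method. Strains were P. aeruginosa MTCC-2453 and S. aureus MTCC-96. Test compounds were anthraquinone-linked coumarins. MIC was reported in µg/mL.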

[2] = tested on: MTCC-2453 (Pseudomonas aeruginosa); assay: Agar-disc diffusion, P. aeruginosa; type: cell-based; conditions: MTCC2453, read-out: Diameter of Growth Inhibition Zone, P. aeruginosa
B. cereus = assay: Minimal inhibitory concentration, B. cereus; type: cell-based; conditions: Bacillus cereus, read-out: Minimal Inhibitory Concentration (MIC), B. cereus
[3] = tested on: MTCC-1306 (Bacillus cereus); assay: Agar-disc diffusion, B. cereus; type: cell-based; conditions: MTCC1306, read-out: Diameter of Growth Inhibition Zone, B. cereus
E. coli = assay: Minimal inhibitory concentration, E. coli; type: cell-based; conditions: Escherichia coli, read-out: Minimal Inhibitory Concentration (MIC), E. coli
[4] = tested on: recultured (Enterobacter aerogenes); assay: Agar-disc diffusion, E. aerogenes; type: cell-based; conditions: Klebsiella aerogenes, read-out: Diameter of Growth Inhibition Zone, E. aerogenes
S. aureus = assay: Minimal inhibitory concentration, S. aureus; type: cell-based; conditions: Staphylococcus aureus, read-out: Minimal Inhibitory Concentration (MIC), S. aureus
Method in brief: as §1

[5] = tested on: MTCC-96 (Staphylococcus aureus); assay: Agar-disc diffusion, S. aureus; type: cell-based; conditions: MTCC96, read-out: Diameter of Growth Inhibition Zone, S. aureus
[6] = tested on: Tyrosinase from mushrooms; assay: Mushroom tyrosinase inhibition, L-dopa as substrate; type: biochemical; conditions: mean ± SD of three experiments

O=C(O)c1cn(C2CC2)c2cc(N3CCNCC3)c(F)cc2c1=O [Ciprofloxacin, ciprofloxacin]
zone of inhibition at 100 µg/disc [1]: 27 mm
MIC (P. aeruginosa): 1 µg/mL (≈ 3.02 µM)
zone of inhibition at 100 µg/disc [2]: 26 mm
MIC (B. cereus): 2 µg/mL (≈ 6.04 µM)
zone of inhibition at 100 µg/disc [3]: 22 mm
MIC (E. coli): 0.5 µg/mL (≈ 1.51 µM)
zone of inhibition at 100 µg/disc [4]: 30 mm
MIC (S. aureus): 1 µg/mL (≈ 3.02 µM)
zone of inhibition at 100 µg/disc [5]: 25 mm

O=c1cc(CO)occ1O [Kojic acid, kojic acid]
Tyrosinase inhibitory activity (%) at 25 μg/mL ([6]; 25 μg/mL): 55.67 ± 0.12%
Tyrosinase inhibitory activity (%) at 50 μg/mL ([6]; 50 μg/mL): 68.62 ± 0.32%
Tyrosinase inhibitory activity (%) at 100 μg/mL ([6]; 100 μg/mL): 85.54 ± 0.23%
